Columns and labels:
[1] = molecular target: Platelet-activating factor receptor (Mus musculus) (UniProt Q62035); test: Dose required to inhibit PAF-induced mortality by 50% in mice; format: functional; conditions: Mus sp.
Outline: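 Male Swiss mice (22-26 g), groups of 10; test compound given po (20 mL/kg), controls 1% Tween 80. 60 min later, C18-PAF 100 µg/kg plus propanolol 1 mg/kg injected into a lateral tail vein. Mortality scored 2 h after PAF; % inhibition vs controls. ID50 from linear regression of one curve, ≥4 points. Initial dose 3 mg/kg; further doses only if >50% inhibition.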

[2] = molecular target: Platelet-activating factor receptor (Rattus norvegicus) (UniProt P46002); test: Intravenous dose required to reduce the arterial blood pressure caused by PAF by 50% in rats; format: functional
Sequence of Platelet-activating factor receptor (Rattus norvegicus) (P46002 whole entry): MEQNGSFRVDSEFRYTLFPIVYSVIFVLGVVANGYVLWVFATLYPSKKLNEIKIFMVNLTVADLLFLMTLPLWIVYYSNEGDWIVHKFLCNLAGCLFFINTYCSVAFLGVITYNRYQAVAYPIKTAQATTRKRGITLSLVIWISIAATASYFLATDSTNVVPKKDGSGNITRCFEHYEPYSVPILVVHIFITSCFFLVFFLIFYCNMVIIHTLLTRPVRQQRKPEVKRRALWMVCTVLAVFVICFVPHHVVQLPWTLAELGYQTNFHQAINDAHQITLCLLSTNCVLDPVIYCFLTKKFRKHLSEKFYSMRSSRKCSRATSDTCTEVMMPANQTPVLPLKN
Outline: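 Male Sprague-Dawley rats (180-220 g) under pentobarbital anesthesia (50 mg/kg ip); carotid blood pressure recorded. Compound in saline given iv (femoral vein) 3 min before PAF 0.5 µg/kg iv; controls got vehicle. % inhibition of hypotension vs controls. ID50 from linear regression of one curve, ≥4 doses, each the mean of ≥2 independent experiments.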

[3] = Inhibition of PAF-induced platelet aggregation
Oryctolagus cuniculus = organism: Oryctolagus cuniculus; test: In vitro inhibition of PAF-induced platelet aggregation in male rabbits

Sequence of Platelet-activating factor receptor (Mus musculus) (Q62035 whole entry): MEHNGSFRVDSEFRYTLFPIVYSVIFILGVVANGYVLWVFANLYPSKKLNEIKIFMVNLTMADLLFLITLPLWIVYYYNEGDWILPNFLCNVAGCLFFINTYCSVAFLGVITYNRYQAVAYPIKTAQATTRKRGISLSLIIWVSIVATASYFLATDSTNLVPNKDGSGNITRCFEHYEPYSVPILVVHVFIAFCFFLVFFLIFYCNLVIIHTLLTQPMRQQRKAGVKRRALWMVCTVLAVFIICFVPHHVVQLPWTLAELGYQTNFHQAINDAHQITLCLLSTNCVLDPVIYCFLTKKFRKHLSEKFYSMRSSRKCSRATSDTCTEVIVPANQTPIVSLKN

IC50 [3]	IC50 (Oryctolagus cuniculus)	Compound	ID50 [1]	ID50 [2]
–	–	Cc1ncccc1C(C#N)N1CCN(C(=O)CNC(C)(c2ccccc2)c2ccccc2)CC1 (centres undefined)	> 3 mg/kg	0.057 mg/kg
53 nM	–	N#CC(c1cccnc1)N1CCN(C(=O)CCNC(c2ccccc2)c2ccccc2)CC1 (centres undefined)	–	–
–	–	Cc1ncccc1C(C#N)N1CCN(C(=O)CC(NC(=O)Oc2ccccc2)c2ccccc2)CC1 (centres undefined)	> 3 mg/kg	0.036 mg/kg
–	21 nM	N#CC(c1cccnc1)N1CCN(C(=O)CC(O)(c2ccccc2)c2ccccc2)CC1 (centres undefined)	–	–
–	–	Cc1ncccc1C(C#N)N1CCN(C(=O)CC(NC(N)=O)c2ccccc2)CC1 (centres undefined)	> 3 mg/kg	–
–	–	Cc1ncccc1C(C#N)N1CCN(C(=O)CC(O)(c2ccccc2)c2cccnc2)CC1 (centres undefined)	1 mg/kg	0.042 mg/kg
–	–	Cc1ncccc1C(C#N)N1CCN(C(=O)CC(NC(=O)OCC(C)C)c2ccccc2)CC1 (centres undefined)	> 3 mg/kg	0.017 mg/kg
–	–	Cc1ncccc1C(C#N)N1CCN(C(=O)CC(NCc2cccnc2)c2ccccc2)CC1 (centres undefined)	> 3 mg/kg	0.029 mg/kg
–	–	Cc1ncccc1C(C#N)N1CCN(C(=O)CC(c2ccccc2)n2cccc2)CC1 (centres undefined)	1 mg/kg	0.014 mg/kg
–	–	Cc1ncccc1C(C#N)N1CCN(C(=O)CC(NC(=O)c2cccnc2)c2ccccc2)CC1 (centres undefined)	0.41 mg/kg	0.029 mg/kg
–	–	CC(=O)NC(CC(=O)N1CCN(C(C#N)c2cccnc2C)CC1)c1ccccc1 (centres undefined)	0.09 mg/kg	0.035 mg/kg
–	–	Cc1ncccc1C(C#N)N1CCN(C(=O)CN(C=O)C(c2ccccc2)c2ccccc2)CC1 (centres undefined)	1.5 mg/kg	0.016 mg/kg
–	–	Cc1ncccc1C(C#N)N1CCN(C(=O)CC(NC(=O)OC(C)(C)C)c2ccccc2)CC1 (centres undefined)	1.2 mg/kg	0.049 mg/kg
–	–	CCOC(=O)NC(CC(=O)N1CCN(C(C#N)c2cccnc2C)CC1)c1ccccc1 (centres undefined)	0.23 mg/kg	0.025 mg/kg
–	–	C#CC(c1cccnc1C)N1CCN(C(=O)CNC(c2ccccc2)c2ccccc2)CC1 (centres undefined)	> 3 mg/kg	–
–	–	CC(=O)N(CC(=O)N1CCN(C(C#N)c2cccnc2C)CC1)C(c1ccccc1)c1ccccc1 (centres undefined)	2 mg/kg	0.039 mg/kg
–	–	CCOC(=O)C(CC(=O)N1CCN(C(C#N)c2cccnc2C)CC1)(c1ccccc1)c1ccccc1 (centres undefined)	> 3 mg/kg	0.12 mg/kg
–	–	Cc1ncccc1C(C#N)N1CCN(C(=O)CC(c2ccccc2)N2CCCS2(=O)=O)CC1 (centres undefined)	> 3 mg/kg	0.048 mg/kg
–	–	CO/N=C(/C)C(c1cccnc1C)N1CCN(C(=O)CC(c2ccccc2)c2ccccc2)CC1 (centres undefined)	> 3 mg/kg	–
–	–	Cc1ncccc1C(C#N)N1CCN(C(=O)CC(NC(=O)N2CCCC2)c2ccccc2)CC1 (centres undefined)	0.97 mg/kg	0.055 mg/kg
–	–	Cc1ncccc1C(C#N)N1CCN(C(=O)CC(NS(=O)(=O)c2ccccc2)c2ccccc2)CC1 (centres undefined)	> 3 mg/kg	0.04 mg/kg
–	–	Cc1ncccc1C(C#N)N1CCN(C(=O)CC(c2ccccc2)C(F)(F)F)CC1 (centres undefined)	> 3 mg/kg	0.023 mg/kg
–	–	Cc1ncccc1C(C#N)N1CCN(C(=O)CC(c2ccccc2)N2CCOC2=O)CC1 (centres undefined)	1 mg/kg	0.029 mg/kg
–	–	Cc1ncccc1C(C#N)N1CCN(C(=O)CC(NC(=O)c2cccnc2O)c2ccccc2)CC1 (centres undefined)	> 3 mg/kg	0.12 mg/kg

IC50 [3]	IC50 (Oryctolagus cuniculus)	Compound	ID50 [1]	ID50 [2]
–	–	Cc1ncccc1C(C#N)N1CCN(C(=O)CC(O)(c2ccccc2)C(F)(F)F)CC1 (centres undefined)	0.44 mg/kg	0.013 mg/kg
–	–	Cc1ncccc1C(C#N)N1CCN(C(=O)CC(NS(C)(=O)=O)c2ccccc2)CC1 (centres undefined)	1 mg/kg	0.017 mg/kg
–	–	Cc1ncccc1C(C#N)N1CCN(C(=O)CC(NC(=O)OCc2ccccc2)c2ccccc2)CC1 (centres undefined)	> 3 mg/kg	0.018 mg/kg
–	–	Cc1ncccc1C(C#N)N1CCN(C(=O)CC(c2ccccc2)N(Cc2ccccc2)Cc2ccccc2)CC1 (centres undefined)	> 3 mg/kg	0.068 mg/kg
–	–	Cc1ncccc1C(C#N)N1CCN(C(=O)CN(C(c2ccccc2)c2ccccc2)S(C)(=O)=O)CC1 (centres undefined)	> 3 mg/kg	0.083 mg/kg
–	–	Cc1ncccc1C(C#N)N1CCN(C(=O)C(C)(C)C(F)(c2ccccc2)c2ccccc2)CC1 (centres undefined)	> 3 mg/kg	0.34 mg/kg
9.1 nM	–	N#CC(c1cccnc1)N1CCN(C(=O)CNC(c2ccccc2)c2ccccc2)CC1 (centres undefined)	5.9 mg/kg	0.023 mg/kg
–	–	Cc1ncccc1C(C#N)N1CCN(C(=O)CCNC(c2ccccc2)c2ccccc2)CC1 (centres undefined)	0.62 mg/kg	0.044 mg/kg
–	–	Cc1ncccc1C(C#N)N1CCN(C(=O)CCC(c2ccccc2)c2ccccc2)CC1 (centres undefined)	> 3 mg/kg	0.028 mg/kg
–	–	Cc1ncccc1C(C#N)N1CCN(C(=O)[C@H](C)NC(c2ccccc2)c2ccccc2)CC1 (some centres undefined)	1.6 mg/kg	0.025 mg/kg
–	–	Cc1ncccc1C(C#N)N1CCN(C(=O)COC(c2ccccc2)c2ccccc2)CC1 (centres undefined)	> 3 mg/kg	0.048 mg/kg
–	–	CCc1ncccc1C(C#N)N1CCN(C(=O)CNC(c2ccccc2)c2ccccc2)CC1 (centres undefined)	0.7 mg/kg	0.063 mg/kg
–	–	COC(=O)NC(CC(=O)N1CCN(C(C#N)c2cccnc2C)CC1)c1ccc(C(F)(F)F)cc1 (centres undefined)	1.6 mg/kg	0.014 mg/kg
–	–	Cc1ncccc1C(C#N)N1CCN(C(=O)[C@@H](C)NC(c2ccccc2)c2ccccc2)CC1 (some centres undefined)	> 3 mg/kg	–
–	–	Cc1ncccc1C(C#N)N1CCN(C(=O)C=C(c2ccccc2)c2ccccc2)CC1 (centres undefined)	2.2 mg/kg	0.038 mg/kg
–	–	Cc1ncccc1C(C#N)N1CCN(C(=O)CC(O)(c2ccccc2)c2ccccc2)CC1 (centres undefined)	0.69 mg/kg	0.039 mg/kg
–	–	Cc1ncccc1C(C#N)N1CCN(C(=O)CC(c2ccccc2)N2CCCC2=O)CC1 (centres undefined)	0.13 mg/kg	0.026 mg/kg
–	–	Cc1ncccc1C(C#N)N1CCN(C(=O)CSC(c2ccccc2)c2ccccc2)CC1 (centres undefined)	> 3 mg/kg	0.058 mg/kg
–	–	Cc1ncccc1C(C#N)N1CCN(C(=O)CNC(c2ccc(F)cc2)c2ccc(F)cc2)CC1 (centres undefined)	3 mg/kg	0.049 mg/kg
–	–	C#CCNC(CC(=O)N1CCN(C(C#N)c2cccnc2C)CC1)c1ccccc1 (centres undefined)	3 mg/kg	–
–	10 nM	N#CC(c1cccnc1)N1CCN(C(=O)C=C(c2ccccc2)c2ccccc2)CC1 (centres undefined)	–	–
–	–	Cc1ncccc1C(C#N)N1CCN(C(=O)CC(c2ccccc2)N2CCCC2)CC1 (centres undefined)	–	0.22 mg/kg
–	–	Cc1ncccc1C(C#N)N1CCN(C(=O)CC(Nc2ccccc2)c2ccccc2)CC1 (centres undefined)	0.27 mg/kg	0.042 mg/kg
–	–	Cc1ncccc1C(C#N)N1CCN(C(=O)CC(N)c2ccccc2)CC1 (centres undefined)	> 3 mg/kg	0.92 mg/kg

IC50 [3]	IC50 (Oryctolagus cuniculus)	Compound	ID50 [1]	ID50 [2]
–	–	C=CCNC(CC(=O)N1CCN(C(C#N)c2cccnc2C)CC1)c1ccccc1 (centres undefined)	1 mg/kg	–
–	–	Cc1ncccc1C(C#N)N1CCN(C(=O)CC(C)c2ccccc2)CC1 (centres undefined)	> 3 mg/kg	0.039 mg/kg
–	–	Cc1ncccc1C(C#N)N1CCN(C(=O)CNC2c3ccccc3-c3ccccc32)CC1 (centres undefined)	> 3 mg/kg	0.085 mg/kg
–	–	Cc1ncccc1C(C#N)N1CCN(C(=O)CON=C(c2ccccc2)c2ccccc2)CC1 (centres undefined)	> 3 mg/kg	0.071 mg/kg
–	–	Cc1ncccc1C(C#N)N1CCN(C(=O)CC(NC(=O)c2ccccc2)c2ccccc2)CC1 (centres undefined)	> 3 mg/kg	0.056 mg/kg
20 nM	–	N#CC(c1cccnc1)N1CCN(C(=O)CC(c2ccccc2)c2ccccc2)CC1 (centres undefined)	–	–
–	–	CNC(CC(=O)N1CCN(C(C#N)c2cccnc2C)CC1)c1ccccc1 (centres undefined)	3 mg/kg	0.067 mg/kg
–	–	Cc1ncccc1C(C#N)N1CCN(C(=O)C[S+]([O-])C(c2ccccc2)c2ccccc2)CC1 (centres undefined)	> 3 mg/kg	0.034 mg/kg
–	–	COC(=O)N(Cc1ccccc1)C(CC(=O)N1CCN(C(C#N)c2cccnc2C)CC1)c1ccccc1 (centres undefined)	3 mg/kg	0.066 mg/kg
–	–	Cc1ncccc1C(C#N)N1CCN(C(=O)CS(=O)(=O)C(c2ccccc2)c2ccccc2)CC1 (centres undefined)	> 3 mg/kg	0.11 mg/kg
–	–	Cc1ncccc1C(C#N)N1CCN(C(=O)CC(NC(=O)c2ncccc2O)c2ccccc2)CC1 (centres undefined)	3 mg/kg	0.036 mg/kg
–	–	CCOC(=O)C(c1cccnc1C)N1CCN(C(=O)CC(c2ccccc2)c2ccccc2)CC1 (centres undefined)	> 30 mg/kg	–
–	–	Cc1ncccc1C(C#N)N1CCN(C(=O)CC(C)(O)c2ccccc2)CC1 (centres undefined)	> 3 mg/kg	0.029 mg/kg
–	–	Cc1ncccc1C(C#N)N1CCN(C(=O)CC(NCc2ccccc2)c2ccccc2)CC1 (centres undefined)	1.2 mg/kg	0.035 mg/kg
–	–	Cc1ncccc1C(C#N)N1CCN(C(=O)/C=C(\c2ccccc2)C(F)(F)F)CC1 (centres undefined)	> 3 mg/kg	0.12 mg/kg
–	–	Cc1ncccc1C(C#N)N1CCN(C(=O)CC(c2ccccc2)c2ccccc2)CC1 (centres undefined)	0.9 mg/kg	0.015 mg/kg
–	–	Cc1ncccc1C(CO)N1CCN(C(=O)CC(c2ccccc2)c2ccccc2)CC1 (centres undefined)	> 3 mg/kg	–
–	–	Cc1ncccc1C(C#N)N1CCN(C(=O)[C@H](CO)NC(c2ccccc2)c2ccccc2)CC1 (some centres undefined)	2.4 mg/kg	0.02 mg/kg
–	–	COC(=O)N(C)C(CC(=O)N1CCN(C(C#N)c2cccnc2C)CC1)c1ccccc1 (centres undefined)	2 mg/kg	0.036 mg/kg
–	–	CNC(=O)C(CC(=O)N1CCN(C(C#N)c2cccnc2C)CC1)c1ccccc1 (centres undefined)	0.78 mg/kg	0.05 mg/kg
–	–	Cc1ncccc1C(C#N)N1CCN(C(=O)/C=C(/c2ccccc2)C(F)(F)F)CC1 (centres undefined)	> 3 mg/kg	–
–	–	Cc1ncccc1C(C#N)N1CCN(C(=O)CC(c2ccccc2)N(C)Cc2ccccc2)CC1 (centres undefined)	> 3 mg/kg	0.024 mg/kg
–	–	Cc1ncccc1C(C#N)N1CCN(C(=O)CC(O)(c2ccc(F)cc2)c2ccc(F)cc2)CC1 (centres undefined)	> 3 mg/kg	0.051 mg/kg

From ChEMBL document CHEMBL1126841, “Synthesis and structure-activity relationships of 1-acyl-4-((2-methyl-3-pyridyl)cyanomethyl)piperazines as PAF antagonists” (J Med Chem, 1993)
